Results from ChEMBL document CHEMBL3526119, “Effect of the CYP2C8 genotype on the pharmacokinetics and pharmacodynamics of repaglinide” (Drug Metab Dispos, 2011).

Legend:
Type in all cases: ADME, organism-based
[1] = AUC (0 to infinity) in healthy white human with CYP2C8*3/*3 genotype at 2 mg, po; set-up: dose 2 mg, route oral, time infinity; settings: plasma
How it was run: (§1)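 Healthy Caucasians genotyped for CYP2C8*3 and SLCO1B1 521T>C were given a single oral 2 mg dose of repaglinide, and alcohol, caffeine and grapefruit were withheld. Plasma was sampled before dosing and at 15 times from 0.25 to 24 h. Drug was measured by LC-MS/MS against diclofenac internal standard, linear 0.098–79.139 µg/L. Noncompartmental analysis: Cmax taken as observed; AUC by linear/log-linear trapezoidal rule extrapolated to infinity.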

[2] = AUC (0 to infinity) in healthy white human at 2 mg, po; set-up: dose 2 mg, time infinity, route oral; settings: plasma; how it was run: as §1
[3] = Cmax in healthy white human with SLCO1B1 521TT/CYP2C8*3/*3 combined genotype at 2 mg, po; set-up: dose 2 mg, route oral; settings: in vivo; how it was run: as §1
[4] = AUC (0 to infinity) in healthy white human with SLCO1B1 521CC/CYP2C8*3/*3 combined genotype at 2 mg, po; set-up: dose 2 mg, route oral, time infinity; settings: plasma; how it was run: as §1
[5] = Cmax in healthy white human with SLCO1B1 521TT/CYP2C8*1/*1 combined genotype at 2 mg, po; set-up: dose 2 mg, route oral; settings: in vivo; how it was run: as §1
[6] = Cmax in healthy white human with CYP2C8*3/*3 genotype at 2 mg, po; set-up: dose 2 mg, route oral; settings: in vivo; how it was run: as §1
[7] = AUC (0 to infinity) in healthy white human with SLCO1B1 521TT/CYP2C8*1/*1 combined genotype at 2 mg, po; set-up: dose 2 mg, route oral, time infinity; settings: plasma; how it was run: as §1
Homo sapiens [8] = experiment: Mean change in blood glucose concentration in healthy white human plasma with CYP2C8*1/*1 genotype at 2 mg, po up to 6 hrs; settings: in vivo
How it was run: (§2)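 Single 2 mg oral dose in healthy Caucasian volunteers genotyped for CYP2C8*3, with SLCO1B1 521T>C also typed. […] Mean change is the average difference between values up to 6 h post-dose and baseline. Fasting lasted to 6 h. Mean with 95% CI or SD by genotype group.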

[9] = AUC (0 to infinity) in healthy white human with SLCO1B1 521CC/CYP2C8*1/*3 combined genotype at 2 mg, po; set-up: dose 2 mg, time infinity, route oral; settings: plasma; how it was run: as §1
Homo sapiens [10] = experiment: Mean change in blood glucose concentration in healthy white human plasma with CYP2C8*3/*3 genotype at 2 mg, po up to 6 hrs; settings: in vivo; how it was run: as §2
Homo sapiens [11] = experiment: Mean change in blood glucose concentration in healthy white human plasma SLCO1B1 521CC/CYP2C8*3/*3 combined genotype at 2 mg, po; settings: in vivo
How it was run: (§3)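 Venous blood glucose was read at each blood sampling time after a single oral 2 mg dose, with fasting up to 6 h. […] Maximal change is the largest change from baseline. Mean change is the average difference between values up to 6 h post-dose and baseline.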

Homo sapiens [12] = experiment: Maximal change in insulin concentration in healthy white human plasma with CYP2C8*1/*1 genotype at 2 mg, po up to 6 hrs; settings: in vivo
How it was run: (§4)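 Plasma insulin was sampled up to 6 h after a single oral 2 mg dose, with subjects fasting. It was measured by solid-phase enzyme-labelled chemiluminescent immunometric assay, calibration range 2–300 mU/l. Maximal change is the largest change from the baseline concentration within 6 h.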

[13] = Cmax in healthy white human with SLCO1B1 521TC/CYP2C8*1/*3 combined genotype at 2 mg, po; set-up: dose 2 mg, route oral; settings: in vivo; how it was run: as §1
Homo sapiens [14] = experiment: Mean change in blood glucose concentration in healthy white human plasma SLCO1B1 521TC/CYP2C8*3/*3 combined genotype at 2 mg, po; settings: in vivo; how it was run: as §2
[15] = Terminal half life in healthy white human at 2 mg, po; settings: in vivo, read-out: beta t1/2 (converted)
How it was run: (§5)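 Single oral 2 mg dose; plasma sampled pre-dose and from 0:15 to 24 h post-dose (15 samples). Repaglinide measured by LC-MS/MS with diclofenac internal standard; calibration 0.098–79.139 µg/L. Noncompartmental analysis; AUC by linear/log-linear trapezoidal rule extrapolated to infinity. Reported as mean with 95% CI for all subjects and for each CYP2C8*3 genotype group.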

Homo sapiens [16] = experiment: Mean change in insulin concentration in healthy white human plasma with CYP2C8*1/*1 genotype at 2 mg, po up to 6 hrs; settings: in vivo
How it was run: (§6)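 Healthy Caucasians got a single 2 mg oral dose and were genotyped for CYP2C8*3 and SLCO1B1 521T>C. Plasma insulin was sampled from pre-dose to 6 h and measured by solid-phase enzyme-labelled chemiluminescent immunometric assay (calibration 2–300 mU/l). Mean change is the average of post-dose values minus baseline up to 6 h, summarised per genotype group.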

Homo sapiens [17] = experiment: Maximal change in blood glucose concentration in healthy white human plasma with CYP2C8*1/*1 genotype at 2 mg, po up to 6 hrs; settings: in vivo; how it was run: as §3
Homo sapiens [18] = experiment: Mean change in insulin concentration in healthy white human plasma at 2 mg, po up to 6 hrs; settings: in vivo; how it was run: as §6
Homo sapiens [19] = experiment: Mean change in insulin concentration in healthy white human plasma with SLCO1B1 521CC/CYP2C8*1/*3 combined genotype at 2 mg, po; settings: in vivo; how it was run: as §6
[20] = Terminal half life in healthy white human with CYP2C8*1/*3 genotype at 2 mg, po; settings: in vivo, read-out: beta t1/2 (converted); how it was run: as §5
[21] = AUC (0 to infinity) in healthy white human with SLCO1B1 521TC/CYP2C8*3/*3 combined genotype at 2 mg, po; set-up: dose 2 mg, route oral, time infinity; settings: plasma; how it was run: as §1
[22] = Oral clearance in healthy white human with CYP2C8*1/*3 genotype at 2 mg, po; settings: in vivo
How it was run: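 Repaglinide was assayed by LC-MS/MS with diclofenac internal standard (LLOQ 0.098 µg/L). Noncompartmental analysis gave AUC by linear/log-linear trapezoidal rule extrapolated to infinity. Weight-adjusted oral clearance = dose/(AUC × body weight).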

[23] = AUC (0 to infinity) in healthy white human with CYP2C8*1/*3 genotype at 2 mg, po; set-up: dose 2 mg, time infinity, route oral; settings: plasma; how it was run: as §1
Homo sapiens [24] = experiment: Mean change in insulin concentration in healthy white human plasma with SLCO1B1 521TC/CYP2C8*1/*1 combined genotype at 2 mg, po; settings: in vivo; how it was run: as §6
Homo sapiens [25] = experiment: Mean change in blood glucose concentration in healthy white human plasma SLCO1B1 521TT/CYP2C8*1/*1 combined genotype at 2 mg, po; settings: in vivo; how it was run: as §2
[26] = AUC (0 to infinity) in healthy white human with SLCO1B1 521TT/CYP2C8*3/*3 combined genotype at 2 mg, po; set-up: dose 2 mg, time infinity, route oral; settings: plasma; how it was run: as §1
[27] = AUC (0 to infinity) in healthy white human with CYP2C8*1/*1 genotype at 2 mg, po; set-up: dose 2 mg, time infinity, route oral; settings: plasma; how it was run: as §1
Homo sapiens [28] = experiment: Mean change in insulin concentration in healthy white human plasma with CYP2C8*1/*3 genotype at 2 mg, po up to 6 hrs; settings: in vivo; how it was run: as §6
Homo sapiens [29] = experiment: Mean change in blood glucose concentration in healthy white human plasma with CYP2C8*1/*3 genotype at 2 mg, po up to 6 hrs; settings: in vivo; how it was run: as §2
Homo sapiens [30] = species: Homo sapiens; experiment: Maximal change in blood glucose concentration in healthy human plasma with SLCO1B1 521TT genotype at 0.5 mg
Homo sapiens [31] = experiment: Maximal change in insulin concentration in healthy white human plasma with CYP2C8*3/*3 genotype at 2 mg, po up to 6 hrs; settings: in vivo; how it was run: as §4
[32] = AUC (0 to infinity) in healthy white human with SLCO1B1 521TC/CYP2C8*1/*1 combined genotype at 2 mg, po; set-up: dose 2 mg, route oral, time infinity; settings: plasma; how it was run: as §1
[33] = Terminal half life in healthy white human with CYP2C8*3/*3 genotype at 2 mg, po; settings: in vivo, read-out: beta t1/2 (converted); how it was run: as §5

AUC(0-inf) [1]: 72.4 ng·h/mL
AUC(0-inf) [2]: 97.4 ng·h/mL
Cmax [3]: 36.6 ng/mL
AUC(0-inf) [4]: 95.8 ng·h/mL
Cmax [5]: 52.5 ng/mL
Cmax [6]: 38.5 ng/mL
AUC(0-inf) [7]: 92.3 ng·h/mL
Activity (Homo sapiens [8]): -0.42 mM
AUC(0-inf) [9]: 18.2 ng·h/mL
Activity (Homo sapiens [10]): -0.5 mM
Activity (Homo sapiens [11]): -0.8 mM
Activity (Homo sapiens [12]): 23.9 mU/L
Cmax [13]: 45 ng/mL
Activity (Homo sapiens [14]): -0.2 mM
half-life [15]: 1.3 h
Activity (Homo sapiens [16]): 6.7 mU/L
Activity (Homo sapiens [17]): -1.62 mM
Activity (Homo sapiens [18]): 5.5 mU/L
Activity (Homo sapiens [19]): 0.6 mU/l
half-life [20]: 1.3 h
AUC(0-inf) [21]: 23.4 ng·h/mL
CL/F [22]: 7.67 mL/min/kg
AUC(0-inf) [23]: 97.2 ng·h/mL
Activity (Homo sapiens [24]): 5.7 mU/l
Activity (Homo sapiens [25]): -0.4 mM
AUC(0-inf) [26]: 116 ng·h/mL
AUC(0-inf) [27]: 106 ng·h/mL
Activity (Homo sapiens [28]): 5.2 mU/L
Activity (Homo sapiens [29]): -0.65 mM
Activity (Homo sapiens [30]): 1.9 mM
Activity (Homo sapiens [31]): 8.3 mU/L
AUC(0-inf) [32]: 146 ng·h/mL
half-life [33]: 1.3 h
SMILES: CCOc1cc(CC(=O)N[C@@H](CC(C)C)c2ccccc2N2CCCCC2)ccc1C(=O)O [REPAGLINIDE]
